Activity calls are given as the source filed them. The rule behind the calls is not given here.
Tests used:
[1] = Oral bioavailability in Sprague-Dawley rat at 3 mg/kg by LC-ESI-MS/MS analysis; format: ADME, organism-based; details: in vivo
Procedure, shortened: (§1)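 Conscious 7-week-old male Sprague-Dawley rats on standard diet with free water. Dosing is 1 mg/kg iv bolus in N-methylpyrrolidin-2-one/PEG 200, or 3 mg/kg oral suspension in 0.5% aqueous methylcellulose. Blood is sampled at various time points after administration.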

[2] = Drug uptake in Syrian hamster adipose tissue at 10 mg/kg, po dosed once daily for 14 days measured 24 hrs post last dose by LC-MS/MS method; format: ADME, organism-based, Mesocricetus auratus; details: in vivo
Procedure, shortened: (§2)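 Chow-fed hamsters dosed orally once daily for 14 days. Blood and ~100 mg adipose, adrenal and liver samples are taken 24 h after the final dose. Tissues are flash-frozen and stored at −80 °C. Total drug concentrations are measured by LC-MS/MS. Mean ± SEM, seven animals per group.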

Syrian golden hamster [3] = experiment: Inhibition of CETP in Syrian hamster blood at 0.3 to 10 mg/kg, po dosed once daily for 2 weeks and measured 24 hrs post last dose; format: functional, organism-based; details: Mesocricetus auratus
Cytochrome P450 3A4 [4] = target: T1, Cytochrome P450 3A4 (Homo sapiens, UniProt P08684); experiment: Inhibition of CYP3A4 (unknown origin) in the presence of testosterone; format: ADME
Serum [5] = experiment: Drug uptake in triglyceride rich lipoprotein fraction of human serum from human donors with normal triglyceride levels (<150 mg/dL) by LC-MS/MS method; format: ADME, cell-free
Procedure, shortened: (§3)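 Pooled unfasted human serum (mean TG 122, 347 or 958 mg/dL) spiked with inhibitor to 500 ng/mL, 37 °C, 1 h. NaBr density-gradient ultracentrifugation, 18.5 h at 15 °C. Acetonitrile precipitation, glyburide internal standard, LC-MS/MS in duplicate. Result given as % of total across pools.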

Cytochrome P450 3A4 [6] = target: T1, Cytochrome P450 3A4; experiment: Inhibition of CYP3A4 (unknown origin) in the presence of midozolam; format: ADME
[7] = AUC (infinity) in Sprague-Dawley rat at 1 mg/kg, iv or 3 mg/kg, po by LC-ESI-MS/MS analysis; format: ADME, organism-based; details: in vivo; procedure, shortened: as §1
Plasma = experiment: Protein binding in human plasma using [14C]-labeled compound after 3 hrs by scintillation counting based ultracentrifugation method; format: ADME, cell-free
Procedure, shortened: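 Human plasma spiked with [14C]-labelled compound at 50−10000 ng/mL, then ultracentrifuged 3 h at 37 °C at 306000g. Supernatant radioactivity is counted by scintillation. Bound fraction = (total − supernatant)/total.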

[8] = Drug uptake in Syrian hamster adrenal tissue at 10 mg/kg, po dosed once daily for 14 days measured 24 hrs post last dose by LC-MS/MS method; format: ADME, organism-based, Mesocricetus auratus, Adrenal gland; details: in vivo; procedure, shortened: as §2
[9] = Selectivity for inhibition of CYP2D6 (unknown origin) to IC50 for inhibition of CETP in human plasma
Serum [10] = experiment: Drug uptake in HDL fraction of human serum from human donors with normal triglyceride levels (<150 mg/dL) by LC-MS/MS method; format: ADME, cell-free; procedure, shortened: as §3
Rattus norvegicus [11] = experiment: Toxicity in cannulated Sprague-Dawley rat assessed as increase in plasma aldosterone levels at 5 mg/kg, iv by radioimmunoassay; format: organism-based; details: in vivo
Hamster [12] = experiment: Ex vivo inhibition of CETP activity in hamster hypertriglyceridemia model treated with 100 mg/kg, iv Triton WR-1339 dosed 5 hrs post compound dose measured every 15 mins for 120 mins by fluorescence method; format: functional, organism-based; details: Cricetinae
Procedure, shortened: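 Chow-fed hamsters given a single gavage dose of compound or vehicle. Triton WR-1339 (100 mg/kg) or saline is given iv 5 h later, and plasma is taken 3 h after that. Plasma (final 80%) is mixed with fluorescent donor in 50 mM Tris-HCl pH 7.4, 150 mM NaCl, 2 mM EDTA. Ex/em 485/535 nm, read every 15 min for 120 min at 37 °C. Activity is the 30–90 min slope. Five animals per group.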

[13] = Volume of distribution in Sprague-Dawley rat at 1 mg/kg, iv or 3 mg/kg, po by LC-ESI-MS/MS analysis; format: ADME, organism-based; details: in vivo; procedure, shortened: as §1
Serum [14] = experiment: Drug uptake in HDL fraction of human serum from human donors with triglyceride levels ( 300-500 and >750 mg/dL) by LC-MS/MS method; format: ADME, cell-free; procedure, shortened: as §3
Hamster [15] = experiment: Increase in HDL cholesterol levels in hamster plasma by HPLC size exclusion chromatography method relative to control; format: functional; details: Cricetinae
Procedure, shortened: (§4)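 Chow-fed hamsters gavaged once daily in the morning for 2 weeks (0.3, 1, 3, 10 mg/kg; vehicle 10 mL/kg). Blood is drawn from the abdominal vein under isoflurane 24 h post last dose, after a 16 h fast. Lipoprotein cholesterol is measured by Superose 6 HPLC with online enzymatic detection at 580 nm, standardized to control plasma. Mean ± SEM, n=6, Dunnett test.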

Serum [16] = experiment: Drug uptake in lipoprotein deficient serum fraction of human serum from human donors with normal triglyceride levels (<150 mg/dL) by LC-MS/MS method; format: ADME, cell-free; procedure, shortened: as §3
Syrian golden hamster [17] = experiment: Reduction in LDL cholesterol level in Syrian hamster plasma at 0.3 and 10 mg/kg, po dosed once daily for 2 weeks and measured 24 hrs post last dose by HPLC size exclusion chromatography method relative to control; format: functional, organism-based; details: Mesocricetus auratus; procedure, shortened: as §4
Serum [18] = experiment: Drug uptake in triglyceride rich lipoprotein fraction of human serum from human donors with triglyceride levels ( 300-500 and >750 mg/dL) by LC-MS/MS method; format: ADME, cell-free; procedure, shortened: as §3
Syrian golden hamster [19] = experiment: Increase in HDL cholesterol level in Syrian hamster plasma at 0.3 and 10 mg/kg, po dosed once daily for 2 weeks and measured 24 hrs post last dose by HPLC size exclusion chromatography method relative to control; format: functional, organism-based; details: Mesocricetus auratus; procedure, shortened: as §4
[20] = Clearance in Sprague-Dawley rat plasma at 1 mg/kg, iv or 3 mg/kg, po by LC-ESI-MS/MS analysis; format: ADME, organism-based; procedure, shortened: as §1
[21] = target: T2, Cholesteryl ester transfer protein (Homo sapiens) (UniProt P11597); experiment: Inhibition of CETP activity in human serum at upto 1200 mg/dl serum triglyceride concentration by LC-MS/MS method; details: in the assay text read “fluorescence method” for “LC-MS/MS method”
T2 sequence (whole entry): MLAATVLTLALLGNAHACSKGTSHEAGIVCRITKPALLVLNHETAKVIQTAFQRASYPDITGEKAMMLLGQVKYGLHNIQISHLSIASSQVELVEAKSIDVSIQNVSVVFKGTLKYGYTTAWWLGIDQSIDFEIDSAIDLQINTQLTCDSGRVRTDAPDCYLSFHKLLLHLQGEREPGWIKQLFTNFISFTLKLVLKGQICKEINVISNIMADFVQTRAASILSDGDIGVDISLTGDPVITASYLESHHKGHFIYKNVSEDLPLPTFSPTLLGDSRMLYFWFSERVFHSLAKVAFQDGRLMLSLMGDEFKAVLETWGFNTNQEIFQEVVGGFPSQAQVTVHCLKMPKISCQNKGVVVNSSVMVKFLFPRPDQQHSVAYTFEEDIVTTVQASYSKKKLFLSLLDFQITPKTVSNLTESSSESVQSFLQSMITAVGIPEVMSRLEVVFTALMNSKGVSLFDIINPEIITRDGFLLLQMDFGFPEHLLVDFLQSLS
Procedure, shortened: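 Three human serum pools of differing triglyceride level. IC50 values are the mean of two replicates per pool.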

[22] = Half life in Sprague-Dawley rat at 1 mg/kg, iv or 3 mg/kg, po by LC-ESI-MS/MS analysis; format: ADME, organism-based; details: in vivo; procedure, shortened: as §1
[23] = Drug uptake in Syrian hamster plasma at 10 mg/kg, po dosed once daily for 14 days measured 24 hrs post last dose by LC-MS/MS method; format: ADME, organism-based, Mesocricetus auratus; details: in vivo; procedure, shortened: as §2
Cytochrome P450 2D6 = Cytochrome P450 2D6 (Homo sapiens, UniProt P10635); experiment: Inhibition of CYP2D6 (unknown origin); format: ADME
[24] = Selectivity for inhibition of CYP3A4 (unknown origin) to IC50 for inhibition of CETP in human plasma
Syrian golden hamster [25] = experiment: Reduction in LDL cholesterol level in Syrian hamster plasma at 0.3 and 10 mg/kg, po dosed once daily for 2 weeks and measured 24 hrs post last dose by HPLC size exclusion chromatography method; format: functional, organism-based; details: Mesocricetus auratus; procedure, shortened: as §4
Rattus norvegicus [26] = experiment: Toxicity in cannulated Sprague-Dawley rat assessed as increase in mean arterial pressure at 5 mg/kg, iv by blood pressure transducer based method; format: organism-based; details: in vivo
Serum [27] = experiment: Drug uptake in lipoprotein deficient serum fraction of human serum from human donors with triglyceride levels ( 300-500 and >750 mg/dL) by LC-MS/MS method; format: ADME, cell-free; procedure, shortened: as §3
Serum [28] = experiment: Drug uptake in LDL fraction of human serum from human donors with triglyceride levels ( 300-500 and >750 mg/dL) by LC-MS/MS method; format: ADME, cell-free; procedure, shortened: as §3
Cytochrome P450 2C9 = Cytochrome P450 2C9 (Homo sapiens, UniProt P11712); experiment: Inhibition of CYP2C9 (unknown origin); format: ADME
Serum [29] = experiment: Drug uptake in LDL fraction of human serum from human donors with normal triglyceride levels (<150 mg/dL) by LC-MS/MS method; format: ADME, cell-free; procedure, shortened: as §3
NCI-H295R = experiment: Toxicty in human NCI-H295R cells assessed as increase in aldosterone levels at 0.1 to 10000 nM after 24 hrs by scintillation proximity assay; format: toxicity, cell-based; details: 10 µM
[30] = Selectivity for inhibition of CYP2C9 (unknown origin) to IC50 for inhibition of CETP in human plasma
[31] = 1-Octanol-phosphate buffered saline partition coefficient, log D of compound at […] by tandem mass spectrometry method; format: physicochemical

T1 sequence (P08684 whole entry): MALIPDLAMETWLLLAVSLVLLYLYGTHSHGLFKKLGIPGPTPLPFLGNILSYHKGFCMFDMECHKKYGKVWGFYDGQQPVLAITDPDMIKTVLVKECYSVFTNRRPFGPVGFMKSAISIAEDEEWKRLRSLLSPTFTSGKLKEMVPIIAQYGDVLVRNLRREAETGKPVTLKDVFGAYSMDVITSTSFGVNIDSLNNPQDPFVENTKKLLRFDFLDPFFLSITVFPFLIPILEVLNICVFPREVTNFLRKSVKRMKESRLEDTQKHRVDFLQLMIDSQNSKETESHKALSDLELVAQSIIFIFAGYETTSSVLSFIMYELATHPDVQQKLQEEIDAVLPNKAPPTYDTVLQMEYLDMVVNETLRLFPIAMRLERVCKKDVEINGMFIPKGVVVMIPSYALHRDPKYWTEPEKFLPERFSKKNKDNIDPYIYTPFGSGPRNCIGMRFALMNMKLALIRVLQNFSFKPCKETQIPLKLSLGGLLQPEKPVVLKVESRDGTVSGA
Chain of Cytochrome P450 2D6 (P10635 whole entry): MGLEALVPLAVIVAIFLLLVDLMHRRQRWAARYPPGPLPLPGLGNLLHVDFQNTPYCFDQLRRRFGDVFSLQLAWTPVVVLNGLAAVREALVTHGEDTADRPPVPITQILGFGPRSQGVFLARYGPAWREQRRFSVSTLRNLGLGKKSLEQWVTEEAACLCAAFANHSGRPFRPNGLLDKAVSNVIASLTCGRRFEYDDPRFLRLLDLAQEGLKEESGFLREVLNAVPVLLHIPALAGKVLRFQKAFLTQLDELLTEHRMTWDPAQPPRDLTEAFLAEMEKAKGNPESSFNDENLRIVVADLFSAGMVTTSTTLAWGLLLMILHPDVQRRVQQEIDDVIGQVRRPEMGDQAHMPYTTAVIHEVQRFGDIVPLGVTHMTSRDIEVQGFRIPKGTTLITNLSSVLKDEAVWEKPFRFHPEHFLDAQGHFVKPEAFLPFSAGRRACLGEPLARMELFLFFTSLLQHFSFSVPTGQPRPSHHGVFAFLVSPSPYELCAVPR
Chain of Cytochrome P450 2C9 (P11712 whole entry): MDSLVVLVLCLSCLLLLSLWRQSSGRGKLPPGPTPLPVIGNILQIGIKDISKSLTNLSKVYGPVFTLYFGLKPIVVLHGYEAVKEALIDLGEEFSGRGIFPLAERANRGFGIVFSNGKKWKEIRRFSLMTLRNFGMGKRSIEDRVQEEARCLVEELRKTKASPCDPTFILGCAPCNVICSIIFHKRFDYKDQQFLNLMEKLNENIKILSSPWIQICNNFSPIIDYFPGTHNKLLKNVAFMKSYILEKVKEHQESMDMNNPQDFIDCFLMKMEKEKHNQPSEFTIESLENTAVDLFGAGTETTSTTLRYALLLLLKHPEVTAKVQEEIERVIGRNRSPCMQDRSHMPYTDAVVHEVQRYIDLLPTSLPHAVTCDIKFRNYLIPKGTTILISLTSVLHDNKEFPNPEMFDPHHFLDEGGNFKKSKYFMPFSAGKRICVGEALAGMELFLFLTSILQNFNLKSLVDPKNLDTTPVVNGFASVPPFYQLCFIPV

bioavailability [1]: 43%
Drug uptake [2]: Not Active
IC50 (Cytochrome P450 3A4 [4]): > 50 µM
Drug uptake (Serum [5]): Active
IC50 (Cytochrome P450 3A4 [6]): 10.6 µM
AUC(0-inf) [7]: 27.2 µM·h
PPB (Plasma): 99.4%
Drug uptake [8]: Not Active
Drug uptake (Serum [10]): Active
Vd [13]: 0.57 L/kg
Drug uptake (Serum [14]): Active
Drug uptake (Serum [16]): Active
Drug uptake (Serum [18]): Active
clearance [20]: 1.5 mL/min/kg
inhibition [21]: Active
half-life [22]: 5.8 h
Drug uptake [23]: Active
IC50 (Cytochrome P450 2D6): 31 µM
Drug uptake (Serum [27]): Active
Drug uptake (Serum [28]): Active
IC50 (Cytochrome P450 2C9): 19 µM
Drug uptake (Serum [29]): Active
logD [31]: 5.2
SMILES: CC[C@@H]1C[C@H](N(Cc2cc(C(F)(F)F)cc(C(F)(F)F)c2)c2ncc(-c3cnn(C)c3)cn2)C[C@H](CC)N1C(=O)O[C@H]1CC[C@H](C(=O)O)CC1
inhibition (Syrian golden hamster [3]): Active
Selectivity ratio [9]: >170
Activity (Rattus norvegicus [11]): Non-Toxic
inhibition (Hamster [12]): Active
Activity (Hamster [15]): Dose-dependent effect
Activity (Syrian golden hamster [17]): Active
Activity (Syrian golden hamster [19]): Dose-dependent effect
Selectivity ratio [24]: >170
Activity (Syrian golden hamster [25]): Dose-dependent effect
Activity (Rattus norvegicus [26]): Non-Toxic
Activity (NCI-H295R): Non-Toxic
Selectivity ratio [30]: >170

From ChEMBL document CHEMBL4028876, “Discovery of a Novel Piperidine-Based Inhibitor of Cholesteryl Ester Transfer Protein (CETP) That Retains Activity in Hypertriglyceridemic Plasma” (J Med Chem, 2017)
